Source: paper PMC7771113 (International Journal for Parasitology: Drugs and Drug …, 2020)
Like-named read-outs stand apart in the source and are kept apart here.

How the values were obtained:
[1] = system: H4 acetylation in T. gondii; conditions: ref Bougdour et al., 2009; cited from earlier work
T. gondii = conditions: cited from earlier work
[2] = system: T. gondii ME49 strain (type II) tachyzoites; test: Effect on tachyzoites of the ME49 strain in NDHF fibroblasts; type: cell-based, Toxoplasma gondii; conditions: 1 μM TST, 0.1 μM SAHA, 24 h
[3] = system: bradyzoites of the EGS strain; test: Activity against bradyzoites of the EGS strain in 96 h-infected NDHF fibroblasts; type: cell-based, Toxoplasma gondii; conditions: 48 h; for proliferation or viability of bradyzoites: 1 and 5 μM TST, 0.1 μM SAHA
In short: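 Tachyzoites of the EGS strain expressing SAG1mCherry/BAG1sfGFP were grown in NDHF fibroblasts for 96 h, when bradyzoite conversion and spontaneous cyst formation are higher, then treated for 48 h. DMSO was at most 0.1% (v/v). Bradyzoites were imaged by fluorescence microscopy and fluorescence intensity was quantified. Two independent experiments; one-way ANOVA with Bonferroni test.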

[4] = system: i. p. (intra peritoneal) macrophages; test: Cytotoxicity assay in host cells; type: cell-based, mouse; conditions: read-out: Macrophages CC50; 48h
[5] = Cytotoxicity assay in host cells; type: cell-based, Human; conditions: human, NDHF fibroblasts; for CC50 at 48 h: NDHF CC50, 48h
[6] = Cytotoxicity assay in host cells; type: cell-based; conditions: mouse, primary microglial cultures (mixed astrocytes/microglia)
[7] = system: histone H4 (lys16) acetylation in T. gondii; test: Western blot of histone H4 acetylation in treated tachyzoites; type: cell-based, Toxoplasma gondii; conditions: 0,2 μM SAHA, 1 μM TST, 48 h
In short: (§1)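 Infected NDHF fibroblasts were treated for 48 h. Tachyzoites were released by 30G needle passage, pelleted at 2000 rcf for 10 min and filter-purified; 10^6 parasites were cryolysed with protease inhibitors. Primary antibodies, 1 h: H3 and acetyl-H3 Lys9/14 each 1:1000; H4 1:3000, acetyl-H4 Lys16 1:1000; α-tubulin 1:1000, acetylated α-tubulin 1:2000. Detection by HRP secondaries and ECL. Bands from three experiments were normalised to GAPDH, and acetylated/total ratios were computed.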

[8] = system: histone H3 (Lys 9/14) acetylation in T. gondii; test: Western blot of histone H3 acetylation in treated tachyzoites; type: cell-based, Toxoplasma gondii; conditions: 0,2 μM SAHA, 1 μM TST, 48 h
In short: as §1

[9] = system: T. gondii RH-ACP-YFP tachyzoite mitochondria; test: MitoTracker fluorescence analysis of parasite mitochondria; type: cell-based, Toxoplasma gondii; conditions: 1 μM TST, 0.1 μM SAHA, 24 h
In short: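 NDHF fibroblasts infected with RH-ACP-YFP tachyzoites were treated for 24 h, then incubated with 50 nM MitoTracker Red CMXRos for 45 min. Mitochondrial membrane potential and partitioning were assessed by confocal and SR-SIM imaging. Two independent experiments.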

T. gondii RH tachyzoites = test: Fluorescence microscopy of cell division and apicoplast; type: cell-based, Toxoplasma gondii; conditions: 1 μM TST, 0.1 μM SAHA, 24 h; for effect on apicoplast: ACP-YFP tachyzoites
In short: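 NDHF fibroblasts were infected with RH-ACP-YFP tachyzoites and treated for 24 h, then fixed 40 min in 4% formaldehyde/PBS and permeabilised 15 min in 0.5% Triton X-100. Staining used anti-SAG1 and rabbit anti-centrin1 (1:1000), Alexa secondaries (1:800) and Hoechst (0.5 μg/mL). Daughter budding was also examined in RH-infected cells with anti-IMC1 (1:1000). Imaging by confocal and SR-SIM; two independent experiments.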

[10] = system: T. gondii RH strain (type I) tachyzoites; test: Antiproliferative assay, tachyzoites of RH strain in LLC-MK2 cells; type: cell-based; conditions: Toxoplasma gondii
[11] = system: T. gondii EGS strain (atypical, I/III); test: Antiproliferative assay, tachyzoites of EGS strain; type: cell-based; conditions: Toxoplasma gondii, 48 h, read-out: T. gondii EGS IC50
NDHF fibroblasts = test: Cytotoxicity assay in host cells; type: cell-based, Human
T. gondii α-tubulin = test: Western blot of α-tubulin and acetylated α-tubulin in treated tachyzoites; type: cell-based, Toxoplasma gondii; conditions: 1 μM TST, 0.1 μM SAHA, 48 h
In short: as §1

| Molecule | tachyzoite proliferation, ME49 strain [2] | proliferation or viability of bradyzoites [3] | CC50 [4] | CC50 at 48 h [5] | CC50 at 48 h [6] | acetylation levels of H4 (lys16), rH4ac/rH4 [7] | acetylation levels of H3 (Lys 9/14), rH3ac/rH3 [8] | effect on parasite mitochondria (Mitotracker) [9] | effect on cell division / daughter cell budding (T. gondii RH tachyzoites) | effect on apicoplast (T. gondii RH tachyzoites) | further results |
| --- | --- | --- | --- | --- | --- | --- | --- | --- | --- | --- | --- |
| FR235222 |  |  |  |  |  |  |  |  |  |  | H4 acetylation [1]: increased H4 acetylation |
| COc1cccc(CC(=O)Nc2ccc(C(=O)NO)cc2)c1 [N-hydroxy-4-[2-(3-methoxyphenyl)acetamido]benzamid] |  |  |  |  |  |  |  |  |  |  | IC50 (T. gondii; RH strain, ref Loeuillet et al., 2018): 0.35 µM |
| O=C(CCCCCCC(=O)Nc1ccccc1)NO [SAHA, Suberoylanilide Hydroxamic Acid] | inhibit tachyzoite proliferation significantly | inhibited significantly | 4.61 µM | > 20 µM | > 20 µM | modest increase | modest increase | mitochondrion fragmentation | masses of damaged parasites showing several centrosomes | apicoplast fragmentation | amount of bradyzoites in the culture ([3]; 0.2 μM SAHA): maintained the same amount of bradyzoites in the culture as in the control |
| CCc1nc(N)nc(N)c1-c1ccc(Cl)cc1 [pyrimethamine] |  |  |  |  |  |  |  |  |  |  | IC50 (T. gondii; read-out: IC50 against T. gondii, ref Dubar et al., 2011, Martins-Duarte, 2006): 0.12 µM |
| CN1CCc2c(c3ccccc3n2Cc2ccc(C(=O)NO)cc2)C1 [TST, Tubastatin A] | inhibit tachyzoite proliferation significantly | inhibited significantly | 13.5 µM | > 20 µM | > 20 µM | significant increase | decrease below the levels of the untreated cells | reduction of the labeling intensity of mitochondria | formation of a rounded mass of parasites | Alteration at the apicoplast partition | IC90 ([10]; LLC-MK2): 5 µM; IC50 ([10]; LLC-MK2, 24 h): 0.019 ± 0.001 µM; IC50 ([10]; LLC-MK2, 48 h, read-out: T. gondii RH IC50): 0.52 µM; IC50 [11]: 0.29 µM; CC50 at 120 h ([5]; CC50, NDHF fibroblasts, treatment for 120 h with higher concentrations (20–80 μM)): 29.9 µM; CC50 times higher than the IC50 obtained for T. gondii (NDHF fibroblasts; CC50 in NDHF after 120 h): 57 times; selective index (NDHF fibroblasts; in different types of mammalian cells after 48 h of treatment): at least 20; tubulin acetylation levels, ratio rTubac/rTub (T. gondii α-tubulin): no change |
